Assay type in all cases: cell-based
The target of experiment [1] is T1, Protein cereblon/Histone deacetylase 2 (Homo sapiens) (UniProt Q92769+Q96SW2). In words: Induction of CRBN ubiquitin ligase-mediated HDAC2 degradation in human MCF7 cells assessed as decrease in HDAC2 levels at 5 uM after 12 hrs by immunoblotting analysis. An outline of the steps:
(§1)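 MCF-7 cells exposed to bifunctional degraders at 5 µM for 12 h. Whole-cell lysate run on SDS-PAGE and immunoblotted for HDAC1, HDAC2, HDAC4 and HDAC6.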

For experiment [2], the target named is T2, Protein cereblon/Protein deacetylase HDAC6 (Homo sapiens, UniProt Q9UBN7+Q96SW2). In words: Induction of CRBN ubiquitin ligase-mediated HDAC6 degradation in human MCF7 cells assessed as decrease in HDAC6 levels at 5 uM after 12 hrs by immunoblotting analysis. An outline of the steps:
as §1
Target sequence in this assay (Q96SW2 whole entry, looked up): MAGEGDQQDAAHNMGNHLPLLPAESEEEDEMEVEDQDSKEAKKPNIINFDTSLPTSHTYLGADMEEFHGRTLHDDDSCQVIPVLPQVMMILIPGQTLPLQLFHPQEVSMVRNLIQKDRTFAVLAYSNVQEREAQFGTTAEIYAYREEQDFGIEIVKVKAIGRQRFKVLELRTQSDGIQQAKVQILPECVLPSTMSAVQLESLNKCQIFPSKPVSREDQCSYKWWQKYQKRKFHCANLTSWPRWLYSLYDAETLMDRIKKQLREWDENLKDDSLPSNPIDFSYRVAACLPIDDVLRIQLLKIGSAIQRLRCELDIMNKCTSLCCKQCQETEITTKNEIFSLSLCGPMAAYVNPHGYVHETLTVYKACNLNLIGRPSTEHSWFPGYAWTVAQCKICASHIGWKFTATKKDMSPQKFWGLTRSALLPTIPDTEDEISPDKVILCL
Target sequence in this assay (Q9UBN7 whole entry, looked up): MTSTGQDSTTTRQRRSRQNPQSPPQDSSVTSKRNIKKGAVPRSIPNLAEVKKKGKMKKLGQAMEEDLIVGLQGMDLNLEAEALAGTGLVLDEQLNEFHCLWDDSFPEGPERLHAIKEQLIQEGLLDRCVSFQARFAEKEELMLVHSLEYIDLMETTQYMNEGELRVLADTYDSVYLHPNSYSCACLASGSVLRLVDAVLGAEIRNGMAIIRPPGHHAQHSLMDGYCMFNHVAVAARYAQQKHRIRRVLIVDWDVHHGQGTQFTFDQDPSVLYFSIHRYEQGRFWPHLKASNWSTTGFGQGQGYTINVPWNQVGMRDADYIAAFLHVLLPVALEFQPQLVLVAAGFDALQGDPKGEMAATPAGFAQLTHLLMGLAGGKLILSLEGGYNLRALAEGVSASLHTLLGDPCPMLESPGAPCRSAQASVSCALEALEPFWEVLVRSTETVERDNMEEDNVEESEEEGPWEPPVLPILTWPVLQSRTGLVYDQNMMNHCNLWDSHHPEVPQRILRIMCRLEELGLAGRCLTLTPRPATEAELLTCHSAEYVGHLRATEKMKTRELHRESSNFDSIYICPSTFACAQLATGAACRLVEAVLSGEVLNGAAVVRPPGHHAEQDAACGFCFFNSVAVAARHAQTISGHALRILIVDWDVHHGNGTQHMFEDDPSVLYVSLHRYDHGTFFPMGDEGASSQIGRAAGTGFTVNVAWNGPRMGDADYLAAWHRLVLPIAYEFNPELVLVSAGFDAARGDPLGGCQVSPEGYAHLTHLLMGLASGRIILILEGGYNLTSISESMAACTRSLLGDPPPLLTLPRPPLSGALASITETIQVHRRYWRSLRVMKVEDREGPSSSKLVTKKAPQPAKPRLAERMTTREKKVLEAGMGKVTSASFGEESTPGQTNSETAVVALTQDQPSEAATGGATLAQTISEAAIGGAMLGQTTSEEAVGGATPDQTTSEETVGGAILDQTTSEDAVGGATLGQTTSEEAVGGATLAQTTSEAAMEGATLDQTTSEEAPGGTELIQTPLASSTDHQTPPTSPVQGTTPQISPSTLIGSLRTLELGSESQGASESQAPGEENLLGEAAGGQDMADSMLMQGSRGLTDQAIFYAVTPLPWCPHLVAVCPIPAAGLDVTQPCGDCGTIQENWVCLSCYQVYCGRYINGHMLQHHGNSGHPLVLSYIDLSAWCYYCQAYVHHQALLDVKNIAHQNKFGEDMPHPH

Experiment [3] deals with T3, Protein cereblon/Histone deacetylase 1 (Homo sapiens) (UniProt Q13547+Q96SW2). In words: Induction of CRBN ubiquitin ligase-mediated HDAC1 degradation in human MCF7 cells assessed as decrease in HDAC1 levels at 5 uM after 12 hrs by immunoblotting analysis. An outline of the steps: as §1
The target in experiment [4] is Protein cereblon/Histone deacetylase 4 (Homo sapiens) (UniProt P56524+Q96SW2). The experiment can be described thus: Induction of CRBN ubiquitin ligase-mediated HDAC4 degradation in human MCF7 cells assessed as decrease in HDAC4 levels at 5 uM after 12 hrs by immunoblotting analysis. An outline of the steps: as §1
Experiment [5] deals with Histone deacetylase (Homo sapiens) (UniProt Q13547+O15379+Q9UBN7+Q92769+Q9UQL6+Q8WUI4+Q9BY41+Q96DB2+P56524+Q9UKV0+Q969S8). In words: Inhibition of HDAC in human MCF7 cells assessed as increase in acetylated H3 levels at 2 uM after 12 hrs by immunoblotting analysis.
Experiment [6] concerns the target T2, Protein cereblon/Protein deacetylase HDAC6. The experiment can be described thus: Induction of CRBN ubiquitin ligase-mediated HDAC6 degradation in human MCF7 cells assessed as decrease in HDAC6 levels at 2 uM after 2 hrs by immunoblotting analysis. An outline of the steps:
(§2)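 Time course in MCF-7 cells: 2 µM degrader or DMSO vehicle for 0–8 h. Whole-cell lysate immunoblotted for HDAC6 and acetylated α-tubulin.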
Target sequence in this assay (Q96SW2 whole entry, looked up): as the sequence (Q96SW2 whole entry, looked up) above
Target sequence in this assay (Q9UBN7 whole entry, looked up): as the sequence (Q9UBN7 whole entry, looked up) above

For experiment [7], the target named is T1, Protein cereblon/Histone deacetylase 2 (Homo sapiens). The experiment can be described thus: Induction of CRBN ubiquitin ligase-mediated HDAC2 degradation in human MCF7 cells assessed as increase in acetylated H3 levels at 2 uM after 12 hrs by immunoblotting analysis.
The target in experiment [8] is T3, Protein cereblon/Histone deacetylase 1 (Homo sapiens). The experiment can be described thus: Induction of CRBN ubiquitin ligase-mediated HDAC1 degradation in human MCF7 cells assessed as increase in acetylated H3 levels at 2 uM after 12 hrs by immunoblotting analysis.
For experiment [9], the target named is T2, Protein cereblon/Protein deacetylase HDAC6. The experiment can be described thus: Induction of CRBN ubiquitin ligase-mediated HDAC6 degradation in human MCF7 cells assessed as decrease in HDAC6 levels at 2 uM preincubated for 1 hr with CRBN ligand pomalidomide followed by compound addition for 12 hrs by immunoblotting analysis. An outline of the steps: (§3)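 MCF-7 cells pre-treated 1 h with 5 µM MG132, 5 µM pomalidomide or DMSO vehicle, then given 2 µM degrader or vehicle for 12 h. Whole-cell lysate immunoblotted for HDAC6 and acetylated α-tubulin.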
Target sequence in this assay (Q96SW2 whole entry, looked up): as the sequence (Q96SW2 whole entry, looked up) above
Target sequence in this assay (Q9UBN7 whole entry, looked up): as the sequence (Q9UBN7 whole entry, looked up) above

The target is the same in experiment [10]. The experiment can be described thus: Induction of CRBN ubiquitin ligase-mediated HDAC6 degradation in human MCF7 cells assessed as decrease in HDAC6 levels after 12 hrs by immunoblotting analysis. An outline of the steps:
(§4)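 MCF-7 cells treated for 12 h across a range of 5 nM to 10 µM. Whole-cell lysate immunoblotted for HDAC6 and acetylated α-tubulin. Band intensities quantified by densitometry and curve-fitted to derive half-maximal degradation.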

Experiment [11] has the same target. The experiment can be described thus: Induction of CRBN ubiquitin ligase-mediated HDAC6 degradation in human MCF7 cells assessed as increase in acetylated alpha-tubulin levels at 2 uM preincubated for 1 hr with 100 nM pan-HDAC inhibitor N-hydroxy-8-(2-(4-methoxybenzylidene)hydrazinyl)-8-oxooctanamide followed by compound addition for 12 hrs by immunoblotting analysis. An outline of the steps:
(§5)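 MCF-7 cells pre-treated 1 h with pan-HDAC inhibitor (1 µM or 100 nM) or DMSO vehicle, then given 2 µM degrader or vehicle for 12 h. Whole-cell lysate immunoblotted for HDAC6 and acetylated α-tubulin.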
Target sequence in this assay (Q96SW2 whole entry, looked up): as the sequence (Q96SW2 whole entry, looked up) above
Target sequence in this assay (Q9UBN7 whole entry, looked up): as the sequence (Q9UBN7 whole entry, looked up) above

Experiment [12] shares this target. The experiment can be described thus: Induction of CRBN ubiquitin ligase-mediated HDAC6 degradation in human MCF7 cells assessed as decrease in HDAC6 levels at 2 uM preincubated for 1 hr with proteosome-inhibitor MG132 followed by compound addition for 12 hrs by immunoblotting analysis. An outline of the steps: as §3
Target sequence in this assay (Q96SW2 whole entry, looked up): as the sequence (Q96SW2 whole entry, looked up) above
Target sequence in this assay (Q9UBN7 whole entry, looked up): as the sequence (Q9UBN7 whole entry, looked up) above
The target is the same in experiment [13]. In words: Induction of CRBN ubiquitin ligase-mediated HDAC6 degradation in human MCF7 cells assessed as decrease in HDAC6 levels at 2 uM preincubated for 1 hr with 100 nM pan-HDAC inhibitor N-hydroxy-8-(2-(4-methoxybenzylidene)hydrazinyl)-8-oxooctanamide followed by compound addition for 12 hrs by immunoblotting analysis. An outline of the steps: as §5
Target sequence in this assay (Q96SW2 whole entry, looked up): as the sequence (Q96SW2 whole entry, looked up) above
Target sequence in this assay (Q9UBN7 whole entry, looked up): as the sequence (Q9UBN7 whole entry, looked up) above

Experiment [14] has the same target. The experiment can be described thus: Induction of CRBN ubiquitin ligase-mediated HDAC6 degradation in human MM1S cells assessed as increase in acetylated alpha-tubulin levels at =>80 nM after 6 hrs by immunoblotting analysis. An outline of the steps:
(§6)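 MM.1S cells treated for 6 h at a range of concentrations. Whole-cell lysate immunoblotted for HDAC6 and acetylated α-tubulin.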

Experiment [15] shares this target. In words: Induction of CRBN ubiquitin ligase-mediated HDAC6 degradation in human MCF7 cells assessed as increase in acetylated alpha-tubulin levels at 2 uM preincubated for 1 hr with proteosome-inhibitor MG132 followed by compound addition for 12 hrs by immunoblotting analysis. An outline of the steps: as §3
Experiment [16] shares this target. The experiment can be described thus: Induction of CRBN ubiquitin ligase-mediated HDAC6 degradation in human MCF7 cells assessed as increase in acetylated alpha-tubulin levels at 1.1 to 10 uM after 12 hrs by immunoblotting analysis. An outline of the steps: as §4
The target is the same in experiment [17]. The experiment can be described thus: Induction of CRBN ubiquitin ligase-mediated HDAC6 degradation in human MCF7 cells assessed as increase in acetylated alpha-tubulin levels at 2 uM after 2 hrs by immunoblotting analysis. An outline of the steps:
as §2

Experiment [18] has the same target. The experiment can be described thus: Induction of CRBN ubiquitin ligase-mediated HDAC6 degradation in human MCF7 cells assessed as decrease in HDAC6 levels at 2 uM preincubated for 1 hr with 1 uM pan-HDAC inhibitor N-hydroxy-8-(2-(4-methoxybenzylidene)hydrazinyl)-8-oxooctanamide followed by compound addition for 12 hrs by immunoblotting analysis. An outline of the steps: as §5

Experiment [19] shares this target. The experiment can be described thus: Induction of CRBN ubiquitin ligase-mediated HDAC6 degradation in human MCF7 cells assessed as increase in acetylated alpha-tubulin levels at 2 uM at 2 uM preincubated for 1 hr with CRBN ligand pomalidomide followed by compound addition for 12 hrs by immunoblotting analysis. An outline of the steps:
as §3

Experiment [20] has the same target. In words: Induction of CRBN ubiquitin ligase-mediated HDAC6 degradation in human MM1S cells assessed as decrease in HDAC6 levels at =>80 nM after 6 hrs by immunoblotting analysis. An outline of the steps:
as §6

This is an account of results in ChEMBL document CHEMBL4118247, “Development of the first small molecule histone deacetylase 6 (HDAC6) degraders” (Bioorg Med Chem Lett, 2018).

The source made the active and inactive calls. The calls are words filed in the database; no cut-off is given here.

Chain of Protein cereblon/Histone deacetylase 4 (Homo sapiens) (P56524 whole entry, looked up): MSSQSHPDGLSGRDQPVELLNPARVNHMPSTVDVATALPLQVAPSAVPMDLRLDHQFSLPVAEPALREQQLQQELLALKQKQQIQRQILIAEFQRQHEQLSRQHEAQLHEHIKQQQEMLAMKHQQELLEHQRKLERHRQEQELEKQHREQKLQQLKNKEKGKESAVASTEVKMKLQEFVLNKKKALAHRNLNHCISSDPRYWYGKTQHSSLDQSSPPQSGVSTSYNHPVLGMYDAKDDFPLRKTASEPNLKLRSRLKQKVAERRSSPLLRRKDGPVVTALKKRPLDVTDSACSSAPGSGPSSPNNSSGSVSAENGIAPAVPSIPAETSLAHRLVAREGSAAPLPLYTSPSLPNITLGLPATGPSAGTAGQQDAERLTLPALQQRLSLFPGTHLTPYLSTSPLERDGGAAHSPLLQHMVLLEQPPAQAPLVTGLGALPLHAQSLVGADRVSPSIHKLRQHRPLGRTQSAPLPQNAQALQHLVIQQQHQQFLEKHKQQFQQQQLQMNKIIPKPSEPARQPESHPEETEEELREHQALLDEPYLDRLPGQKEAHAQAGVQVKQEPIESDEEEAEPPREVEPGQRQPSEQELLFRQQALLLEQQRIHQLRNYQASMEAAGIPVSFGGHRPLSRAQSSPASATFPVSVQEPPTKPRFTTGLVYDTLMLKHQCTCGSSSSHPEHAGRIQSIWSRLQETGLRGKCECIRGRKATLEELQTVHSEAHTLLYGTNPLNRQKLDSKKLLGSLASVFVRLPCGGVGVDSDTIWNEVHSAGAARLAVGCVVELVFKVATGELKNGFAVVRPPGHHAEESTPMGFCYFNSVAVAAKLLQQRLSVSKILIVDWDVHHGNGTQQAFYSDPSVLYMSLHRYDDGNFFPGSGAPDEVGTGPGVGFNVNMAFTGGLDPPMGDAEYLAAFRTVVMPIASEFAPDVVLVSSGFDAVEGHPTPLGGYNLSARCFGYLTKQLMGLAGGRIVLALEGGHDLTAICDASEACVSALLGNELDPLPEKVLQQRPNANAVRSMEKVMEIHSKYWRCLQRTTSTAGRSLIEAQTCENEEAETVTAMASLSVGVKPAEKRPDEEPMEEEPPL
Chain of Protein cereblon/Histone deacetylase 4 (Homo sapiens) (Q96SW2 whole entry, looked up): as the sequence (Q96SW2 whole entry, looked up) above
T1 sequence (Q92769 whole entry, looked up): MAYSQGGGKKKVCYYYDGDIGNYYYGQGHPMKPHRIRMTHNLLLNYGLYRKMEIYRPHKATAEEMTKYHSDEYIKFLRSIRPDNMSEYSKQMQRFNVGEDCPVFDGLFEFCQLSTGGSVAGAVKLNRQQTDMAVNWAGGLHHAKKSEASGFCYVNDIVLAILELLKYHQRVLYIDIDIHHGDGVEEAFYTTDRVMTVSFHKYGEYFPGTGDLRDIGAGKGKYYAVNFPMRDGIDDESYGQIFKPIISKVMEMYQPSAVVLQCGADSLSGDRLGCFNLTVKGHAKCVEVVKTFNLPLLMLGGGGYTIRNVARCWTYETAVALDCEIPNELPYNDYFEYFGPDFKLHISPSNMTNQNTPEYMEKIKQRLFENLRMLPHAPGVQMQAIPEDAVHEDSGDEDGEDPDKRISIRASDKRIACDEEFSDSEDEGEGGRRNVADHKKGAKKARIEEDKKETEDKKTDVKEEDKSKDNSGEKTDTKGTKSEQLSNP
T1 sequence (Q96SW2 whole entry, looked up): as the sequence (Q96SW2 whole entry, looked up) above
T3 sequence (Q13547 whole entry, looked up): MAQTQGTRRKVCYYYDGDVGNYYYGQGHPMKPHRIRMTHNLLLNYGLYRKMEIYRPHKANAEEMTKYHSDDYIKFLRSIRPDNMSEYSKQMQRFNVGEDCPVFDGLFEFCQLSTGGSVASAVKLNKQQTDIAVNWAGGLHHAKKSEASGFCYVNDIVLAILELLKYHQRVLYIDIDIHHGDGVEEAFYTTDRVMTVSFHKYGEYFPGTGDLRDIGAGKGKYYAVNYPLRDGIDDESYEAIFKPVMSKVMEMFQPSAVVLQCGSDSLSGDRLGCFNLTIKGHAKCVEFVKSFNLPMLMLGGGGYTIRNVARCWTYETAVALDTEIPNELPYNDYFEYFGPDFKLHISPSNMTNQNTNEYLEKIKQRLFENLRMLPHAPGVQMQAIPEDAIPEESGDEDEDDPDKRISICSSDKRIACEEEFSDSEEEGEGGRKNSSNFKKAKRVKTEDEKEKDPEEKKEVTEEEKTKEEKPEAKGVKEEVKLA
T3 sequence (Q96SW2 whole entry, looked up): as the sequence (Q96SW2 whole entry, looked up) above

On to `O=C(CCCCCCC(=O)N/N=C/c1ccc(OCCOCCn2cc(CNc3cccc4c3C(=O)N(C3CCC(=O)NC3=O)C4=O)nn2)cc1)NO` (centres undefined), for which the outcome in experiment [1], in experiment [3] and in experiment [4] was inactive. The outcome in [2] was Active.

Consider `O=C(CCCCCCC(=O)N/N=C/c1ccc(OCCOCCOCCOCCn2cc(CNc3cccc4c3C(=O)N(C3CCC(=O)NC3=O)C4=O)nn2)cc1)NO` (centres undefined), for which the outcome in experiment [1], in experiment [3] and in [4] was inactive. In experiment [2], the outcome was Active.

Regarding `COc1ccc(/C=N/NC(=O)CCCCCCC(=O)NO)cc1`, in experiment [5], the inhibition result was “Active”.

Turning to `O=C(CCCCCCC(=O)N/N=C/c1ccc(OCCOCCOCCn2cc(CNc3cccc4c3C(=O)N(C3CCC(=O)NC3=O)C4=O)nn2)cc1)NO` (centres undefined), the result in [1], in [9], in [3], in experiment [12], in [15] and in experiment [18] was inactive. The outcome in experiment [4] and in [19] was inactive. In addition, the result in experiment [6], in experiment [7], in [8], in [11], in experiment [2] and in [13] was Active. For the same compound, the result in [14], in experiment [16], in experiment [17] and in experiment [20] was Active. The Activity result in experiment [10] was “Dose-dependent effect”. Besides, the DC50 in [10] is 34 nM. Further, the maximal effect (Emax) in experiment [10] came out at 70.5%.

Take `O=C(CCCCCCC(=O)N/N=C/c1ccc(OCCn2cc(CNc3cccc4c3C(=O)N(C3CCC(=O)NC3=O)C4=O)nn2)cc1)NO` (centres undefined): the outcome in [1], in experiment [3] and in experiment [4] was inactive. Also, the outcome in [2] was Active.
